Results from the RNAGym collection of RNA variant scans (doi:10.1126/science.aae0568).
Fewer inactive variants are shown than the library holds.

B1: tRNA (parent)
chain: GUUCCGUUGGCGUAAUGGUAACGCGUCUCCCUCCUAAGGAGAAGACUGCGGGUUCGAGUCCCGUACGGAACG

Variants of: B1
Assay: yeast fitness relative to wild type (ratio to wild type); higher = fitter; tRNA-Arg(CCU), competitive growth, 37 C, YPD
Outline: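 The tRNA-Arg(CCU) gene variants were made by chemical synthesis with a 3% per-site mutation rate at 69 sites and inserted at the native genomic locus of Saccharomyces cerevisiae. After pooling, the strains were competed in YPD at 37°C for 24 hours in six parallel replicates. Gene amplicons from the start population and each end population were read by 100-nucleotide paired-end sequencing, and Darwinian fitness relative to wild type was taken from genotype frequency changes. Genotypes needed ≥ 100 starting reads, and estimates < 0.5 were set to 0.5.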

Variant | yeast fitness
GUUCCGUUGGCGUAAAGGUAACGCGUCUCCCUCCUGAGGAGAAGACUGCGAGUUCGAGUCCCGCGCGGAACG [U16A A36G G51A U64C A65G] | ≤ 0.5
GUUCCGUUGGCGUAAAGGUAACGCGUCUCCCUCCUACGGAGAAGACUGCGGGUUCGAGUCCCGUACGGAACG [U16A A37C] | 0.653
GUUCCGUUGGCGUAAAGGUAACGCGUCUCCCUCCUACGGAGAAGACUGCGGGUUCGAGUACCGCACGGAACG [U16A A37C C60A U64C] | ≤ 0.5
GUUCCGUUGGCGUAAAGGUAACGCGUCUCCCUCCUAGGGCGAAGACUGCGGGUUCGAAUCCCGUACGGAACG [U16A A37G A40C G58A] | 0.604
GUUCCGUUGGCGUAAAGGUAACGCGUCUCCCUCCUAGGGAGAGGACUGCGGGUUCGAGUCCCGUACGGAACG [U16A A37G A43G] | ≤ 0.5
GUUCCGUUGGCGUAAAGGUAACGCGUCUCCCUCCUAUGGAGAAGACUGCGGGUUCGAGUCCAGUACGGAACG [U16A A37U C62A] | ≤ 0.5
GUUCCGUUGGCGUAAAGGUAACGCGUCUCCCUCCUAUGGAGAAGACUGCGGGUUCGAGUCCGGUACGGAACG [U16A A37U C62G] | ≤ 0.5
GUUCCGUUGGCGUAAAGGUAACGCGUCUCCCUCCUAUGGAGAAGACUGCGGGUUCAAGUCCCGUUCGGAACG [U16A A37U G56A A65U] | ≤ 0.5
GUUCCGUUGGCGUAAAGGUAACGCGUCUCCCUCCUAAGGCGAAGACUGCGGGUUAGAGUCCCGUAAGGAACG [U16A A40C C55A C66A] | ≤ 0.5
GUUCCGUUGGCGUAAAGGUAACGCGUCUCCCUCCUAAGGAGCAGACUGCGGGUACGAGUCCCGUACGGAACG [U16A A42C U54A] | ≤ 0.5
GUUCCGUUGGCGUAAAGGUAACGCGUCUCCCUCCUAAGGAGGAGACUGCGGGUUCGAGUCCCGUACGGAACG [U16A A42G] | 0.749
GUUCCGUUGGCGUAAAGGUAACGCGUCUCCCUCCUAAGGAGGAGACUGGGGGUUCGAGUCCCGUACGGAACG [U16A A42G C49G] | 0.542
GUUCCGUUGGCGUAAAGGUAACGCGUCUCCCUCCUAAGGAGUAGACUGCGGGUUCAAAUCCCGUACGGAACG [U16A A42U G56A G58A] | 0.817
GUUCCGUUGGCGUAAAGGUAACGCGUCUCCCUCCUAAGGAGACGACUGUGGGUUCGAGUCCCGUACGGAACG [U16A A43C C49U] | 0.656
GUUCCGUUGGCGUAAAGGUAACGCGUCUCCCUCCUAAGGAGAGGACUGCGGGUUCGAGUCCCGUACGGAACG [U16A A43G] | 1.01
GUUCCGUUGGCGUAAAGGUAACGCGUCUCCCUCCUAAGGAGAGGACUGCGGGUUCGAGUCCCGUACGGGGCG [U16A A43G A69G A70G] | ≤ 0.5
GUUCCGUUGGCGUAAAGGUAACGCGUCUCCCUCCUAAGGAGAUGACUGCGGGUUCGAGUCCCGUACGGAACG [U16A A43U] | 1.14
GUUCCGUUGGCGUAAAGGUAACGCGUCUCCCUCCUAAGGAGAAGCCUGCGGGUUCGAGUCCCGUGCGGAACG [U16A A45C A65G] | ≤ 0.5
GUUCCGUUGGCGUAAAGGUAACGCGUCUCCCUCCUAAGGAGAAGCCUGCGGGUUCGAGUCCCGUACGGCACG [U16A A45C A69C] | 0.662

Variant | yeast fitness
GUUCCGUUGGCGUAAAGGUAACGCGUCUCCCUCCUAAGGAGAAGCCUGCGGGUUCGAGUCCCCCACGGAACG [U16A A45C G63C U64C] | ≤ 0.5
GUUCCGUUGGCGUAAAGGUAACGCGUCUCCCUCCUAAGGAGAAGCCUGCGGGUUCGAGUCCCCCAUGGAACG [U16A A45C G63C U64C C66U] | ≤ 0.5
GUUCCGUUGGCGUAAAGGUAACGCGUCUCCCUCCUAAGGAGAAGGCUGCAGGUUCGAGUCCCGUACGGAACG [U16A A45G G50A] | ≤ 0.5
GUUCCGUUGGCGUAAAGGUAACGCGUCUCCCUCCUAAGGAGAAGGCUGCGGGUUCGAAUCCCGUACGGAACG [U16A A45G G58A] | 0.591
GUUCCGUUGGCGUAAAGGUAACGCGUCUCCCUCCUAAGGAGAAGUCUGCGGGUUCGAGUCCCGUACGGAACG [U16A A45U] | 1
GUUCCGUUGGCGUAAAGGUAACGCGUCUCCCUCCUAAGGAGAAGACUGCGGGUUCGCGUCCCGUACGGAACG [U16A A57C] | 0.668
GUUCCGUUGGCGUAAAGGUAACGCGUCUCCCUCCUAAGGAGAAGACUGCGGGUUCGCGUCCCGUAUGGCACG [U16A A57C C66U A69C] | ≤ 0.5
GUUCCGUUGGCGUAAAGGUAACGCGUCUCCCUCCUAAGGAGAAGACUGCGGGUUCGGGUCCCGUACGGAACG [U16A A57G] | 0.974
GUUCCGUUGGCGUAAAGGUAACGCGUCUCCCUCCUAAGGAGAAGACUGCGGGUUCGUGUCCCGUACGGAACG [U16A A57U] | 0.732
GUUCCGUUGGCGUAAAGGUAACGCGUCUCCCUCCUAAGGAGAAGACUGCGGGUUCGAGUCCCGUCCGGAACG [U16A A65C] | 0.939
GUUCCGUUGGCGUAAAGGUAACGCGUCUCCCUCCUAAGGAGAAGACUGCGGGUUCGAGUCCCGUACGGUACG [U16A A69U] | 1.03
GUUCCGUUGGCGUAAAGGUAAAGCGUCUUCCUCCUGAGGAGAAGCCUGCGGGUUCGAGUCCCGUACGGAACG [U16A C22A C29U A36G A45C] | ≤ 0.5
GUUCCGUUGGCGUAAAGGUAAAGCGUCUCCCUCCUAAGGAGAAGACUGCGGGUUCGAGUCCCGUAUGGAACG [U16A C22A C66U] | 0.675
GUUCCGUUGGCGUAAAGGUAAAGCGUCUCCCUCCUAAGGAGAAGACUGCGGGUUCAAGUCCCGUACGGAACG [U16A C22A G56A] | 0.696
GUUCCGUUGGCGUAAAGGUAAGGCGUCUCCCUCCUAAGGAGAAGCCUGCGGGUUCGAGUCCCGUACGGAACG [U16A C22G A45C] | 0.607
GUUCCGUUGGCGUAAAGGUAAGGCGUCUCCCUCUUAAGGAGAAGACUGCGAGUUCGAGUCCCGUACGGAACG [U16A C22G C34U G51A] | ≤ 0.5
GUUCCGUUGGCGUAAAGGUAAGGCGCCUCCCUCGUACGGUGAAGGCUGCGGGUUCGAGUCCAGUACGGAACG [U16A C22G U26C C34G A37C A40U A45G C62A] | ≤ 0.5
GUUCCGUUGGCGUAAAGGUAAUGCGUCUCCCUCCUAAGGAGAAGACUGCGGGUUCGAGUCCCGUACGGUACG [U16A C22U A69U] | 0.64
